From paper PMC3667888 (Channels, 2013)
Changes are numbered by the printed parent chain.

How the values were obtained:
Format in all cases: cell-based
[1] = target: T1, Kv4.2 K318E mutant channels (co-injected with KChIP1b) (Rattus norvegicus, UniProt Q63881, K318E); assay: Two-electrode voltage clamp, K318E mutant Kv4.2/KChIP1b in Xenopus oocytes; details: 10 µM AA
T1 sequence (Q63881 1-630 K318E): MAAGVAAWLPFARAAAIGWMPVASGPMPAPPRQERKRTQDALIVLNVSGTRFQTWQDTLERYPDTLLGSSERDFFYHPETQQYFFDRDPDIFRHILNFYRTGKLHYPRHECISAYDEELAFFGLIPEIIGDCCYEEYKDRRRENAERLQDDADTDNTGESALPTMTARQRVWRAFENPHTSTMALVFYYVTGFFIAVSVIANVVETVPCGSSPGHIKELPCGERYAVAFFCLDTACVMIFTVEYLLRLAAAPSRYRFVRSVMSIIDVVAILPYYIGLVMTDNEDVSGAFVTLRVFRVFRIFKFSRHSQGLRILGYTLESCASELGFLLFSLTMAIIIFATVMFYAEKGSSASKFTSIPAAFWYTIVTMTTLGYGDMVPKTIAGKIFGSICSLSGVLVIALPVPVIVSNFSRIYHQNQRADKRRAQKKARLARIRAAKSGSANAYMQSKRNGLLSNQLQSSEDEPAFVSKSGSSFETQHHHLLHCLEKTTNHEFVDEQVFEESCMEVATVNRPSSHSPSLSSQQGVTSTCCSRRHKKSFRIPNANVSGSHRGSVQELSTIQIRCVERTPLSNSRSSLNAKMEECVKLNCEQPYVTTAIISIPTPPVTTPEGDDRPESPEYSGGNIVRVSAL
Procedure, shortened: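 Xenopus oocytes co-expressing rat Kv4.2 (WT or mutant) with equimolar KChIP1b were recorded by two-electrode voltage clamp at room temperature. Peak conductance was calculated as G = I/(Vm − Vh), with Vh = −100 mV, and normalized to each cell's Gmax. It was plotted against step potential without and with 10 μM AA and fit to a first-order Boltzmann function to give V1/2 and slope.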

[2] = target: T2, Kv4.2 V261F mutant channels (co-injected with KChIP1b) (Rattus norvegicus, UniProt Q63881, V261F); assay: Two-electrode voltage clamp, V261F mutant Kv4.2/KChIP1b in Xenopus oocytes
T2 sequence (Q63881 1-630 V261F): T1 sequence (Q63881 1-630 K318E) with V261F, E318K
Procedure, shortened: (§1)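 Rat Kv4.2 (WT or QuikChange mutant) RNA co-injected equimolar with KChIP1b, 5–10 ng/oocyte, into Xenopus oocytes held 1–5 d at 17–19 °C. Two-electrode voltage clamp at room temperature in perfused Na/K methanesulfonate HEPES saline, pH 7.4–7.5, with P/−4 or P/−6 leak subtraction. Peak current at +40 mV (from −90 mV) after 10 min of 10 μM AA is expressed relative to pre-AA current. Mean ± SE, n = cells.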

[3] = system: Kv1.2/Kv2.1 chimeric channel; assay: Two-electrode voltage clamp of Kv1.2/2.1 chimera K+ currents in Xenopus oocytes; details: 10 µM AA
[4] = target: T3, Kv4.2 K318Q mutant channels (co-injected with KChIP1b) (Rattus norvegicus, UniProt Q63881, K318Q); assay: Two-electrode voltage clamp, K318Q mutant Kv4.2/KChIP1b in Xenopus oocytes
T3 sequence (Q63881 1-630 K318Q): T1 sequence (Q63881 1-630 K318E) with E318Q
Procedure, shortened: as §1

[5] = read-out: inhibition of the peak K+ current

CCCCC/C=C\C/C=C\C/C=C\C/C=C\CCCC(=O)O [AA, arachidonic acid]
V1/2 of conductance-voltage curve with AA [1]: −25.2 mV
shift in V1/2 in the presence of AA [1]: +5 mV
slope factor (k) of Boltzmann fit with AA [1]: 7.1
inhibition of peak K+ current by AA, effect of mutation ([1]; 10 min): did not impair the inhibition of current by AA
V1/2 of conductance-voltage curve with AA ([2]; 10 µM AA, V261F): −17.1 mV
slope factor (k) of Boltzmann fit with AA ([2]; 10 µM AA, V261F): 10.9
inhibition at 10 µM [2, 5]: 18%
modulation of Kv1.2/2.1 K+ currents by AA [3]: not modulated by AA
increase in current ([3]; n = 8, +110 mV test potential): 1.1 ± 2.1%
V1/2 of conductance-voltage curve with AA ([4]; 10 µM AA, K318Q): −8.6 mV
slope factor (k) of Boltzmann fit with AA ([4]; 10 µM AA, K318Q): 11.3
inhibition at 10 µM [4, 5]: 12%
